Assay results as given in ChEMBL document CHEMBL1914314, “Acidic triazoles as soluble guanylate cyclase stimulators” (Bioorg Med Chem Lett, 2011).

What was measured:
[1] = molecular target: T1, CYP1A2 (Homo sapiens, UniProt P05177); test: Inhibition of CYP1A2 at 3 uM; type: ADME
T1 sequence (P05177 whole entry): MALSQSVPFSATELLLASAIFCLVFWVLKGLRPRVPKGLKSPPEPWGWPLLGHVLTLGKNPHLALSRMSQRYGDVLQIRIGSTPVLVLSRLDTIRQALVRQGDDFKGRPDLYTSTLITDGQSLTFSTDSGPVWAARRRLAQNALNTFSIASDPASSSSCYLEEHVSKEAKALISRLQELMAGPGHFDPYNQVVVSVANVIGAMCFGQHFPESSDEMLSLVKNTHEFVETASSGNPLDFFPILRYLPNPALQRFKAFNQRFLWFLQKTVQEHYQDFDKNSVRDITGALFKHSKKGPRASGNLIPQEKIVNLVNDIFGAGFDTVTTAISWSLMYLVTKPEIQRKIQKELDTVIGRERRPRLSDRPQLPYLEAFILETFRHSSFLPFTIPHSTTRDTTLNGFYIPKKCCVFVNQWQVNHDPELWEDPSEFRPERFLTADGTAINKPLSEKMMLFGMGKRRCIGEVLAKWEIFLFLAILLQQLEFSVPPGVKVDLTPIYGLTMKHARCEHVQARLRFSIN

[2] = Intrinsic clearance in human liver microsomes assessed per mg of protein; type: ADME, Microsome
Procedure, shortened: (§1)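 Intrinsic metabolic clearance in liver microsomes, expressed as µL/min/mg protein.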

[3] = Octanol-buffer partition coefficient, log D of the compound at pH 7.4; type: physicochemical
Procedure, shortened: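 LogD measured by partition between octanol and pH 7.4 buffer.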

[4] = molecular target: T2, Soluble guanylate cyclase (Homo sapiens) (UniProt Q02153+O75343+P33402+Q02108); test: Activation of human soluble guanylate cyclase assessed as production of cGMP in presence of nitric oxide donor, SIN-1 by LC-MS enzyme assay; type: protein-complex assay
[5] = Apparent permeability from apical to basolateral side in dog RRCK cells; type: ADME, cell-based, Canis lupus familiaris, MDCKII-LE; conditions: MDCK
Procedure, shortened: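 Passive permeability measured in RRCK cells as Papp A→B, in units of 10^-6 cm/s.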

[6] = molecular target: T2, Soluble guanylate cyclase (Homo sapiens); test: Activation of human soluble guanylate cyclase assessed as production of cGMP in presence of nitric oxide donor, SIN-1 by FP assay; type: protein-complex assay
Procedure, shortened: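 Purified human sGC with the NO donor SIN-1 present. Enzyme converts GTP to cGMP, and the cGMP binds a cGMP-specific antibody included in the reactions. Read-out is fluorescence polarization.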

[7] = Activation of soluble guanylate cyclase in Sprague-Dawley rat thoracic aorta rings assessed as inhibition of noradrenaline-evoked vasoconstriction in presence of nitric oxide donor, DETA-NO
[8] = Clearance in rat at 2 mg/kg, iv; type: ADME, organism-based; design: dose 2 mg/kg, route intravenous; conditions: in vivo
Procedure, shortened: (§2)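 Rats dosed iv at 2 mg/kg. Clearance, volume of distribution at steady state and half-life derived after iv dosing.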

[9] = Volume of distribution at steady state in rat at 2 mg/kg, iv; type: ADME, organism-based; design: dose 2 mg/kg, route intravenous; conditions: in vivo, read-out: Vdss; procedure, shortened: as §2
[10] = Activation of soluble guanylate cyclase in Sprague-Dawley rat thoracic aorta rings assessed as […] in presence of nitric oxide donor, DETA-NO; type: tissue-based
[11] = Half life in rat at 2 mg/kg, iv; type: ADME, organism-based; design: dose 2 mg/kg, route intravenous; conditions: in vivo; procedure, shortened: as §2
[12] = Oral bioavailability in rat at 2 mg/kg; type: ADME, organism-based; conditions: in vivo
Procedure, shortened: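 Rats dosed orally at 2 mg/kg. Bioavailability determined after oral dosing, with a 2 mg/kg iv arm for reference.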

[13] = molecular target: Voltage-gated inwardly rectifying potassium channel KCNH2 (Homo sapiens, UniProt Q12809); test: Inhibition of human ERG
Sequence of Voltage-gated inwardly rectifying potassium channel KCNH2 (Q12809 whole entry): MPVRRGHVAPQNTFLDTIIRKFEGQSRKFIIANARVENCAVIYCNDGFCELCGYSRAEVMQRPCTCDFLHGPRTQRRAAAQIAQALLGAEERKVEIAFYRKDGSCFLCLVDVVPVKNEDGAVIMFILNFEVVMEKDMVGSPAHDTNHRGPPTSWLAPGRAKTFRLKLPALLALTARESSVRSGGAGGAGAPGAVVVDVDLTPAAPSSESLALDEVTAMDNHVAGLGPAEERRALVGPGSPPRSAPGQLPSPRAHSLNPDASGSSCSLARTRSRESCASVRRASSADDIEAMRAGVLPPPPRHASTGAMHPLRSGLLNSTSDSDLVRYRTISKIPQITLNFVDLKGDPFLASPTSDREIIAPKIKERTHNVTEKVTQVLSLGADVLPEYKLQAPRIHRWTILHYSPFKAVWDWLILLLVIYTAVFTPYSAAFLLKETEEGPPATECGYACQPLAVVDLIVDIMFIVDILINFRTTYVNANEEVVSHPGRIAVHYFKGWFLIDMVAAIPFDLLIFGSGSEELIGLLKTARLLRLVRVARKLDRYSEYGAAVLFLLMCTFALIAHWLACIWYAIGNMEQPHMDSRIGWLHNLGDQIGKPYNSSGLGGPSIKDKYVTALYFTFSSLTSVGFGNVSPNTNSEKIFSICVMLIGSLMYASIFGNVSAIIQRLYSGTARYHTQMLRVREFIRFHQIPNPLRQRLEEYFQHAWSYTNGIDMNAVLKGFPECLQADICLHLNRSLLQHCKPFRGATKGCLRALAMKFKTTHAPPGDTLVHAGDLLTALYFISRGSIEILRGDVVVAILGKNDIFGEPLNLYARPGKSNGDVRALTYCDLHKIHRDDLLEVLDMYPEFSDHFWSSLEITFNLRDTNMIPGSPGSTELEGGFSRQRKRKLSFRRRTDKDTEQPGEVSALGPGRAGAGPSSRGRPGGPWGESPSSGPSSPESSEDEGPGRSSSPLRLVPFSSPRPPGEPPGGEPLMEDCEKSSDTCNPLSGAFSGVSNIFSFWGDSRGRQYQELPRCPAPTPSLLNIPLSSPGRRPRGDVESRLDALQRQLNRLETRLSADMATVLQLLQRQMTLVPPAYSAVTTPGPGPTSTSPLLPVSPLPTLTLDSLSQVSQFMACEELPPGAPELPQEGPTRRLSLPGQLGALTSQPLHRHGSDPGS

[14] = Intrinsic clearance in rat liver microsomes assessed per mg of protein; type: ADME, Microsome; procedure, shortened: as §1
[15] = Apparent permeability of the compound by PAMPA assay; type: ADME
Procedure, shortened: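 Passive permeability from a PAMPA screen, as Papp in units of 10^-6 cm/s.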

SMILES | inhibition at 3 µM [1] | microsomal CLint [2] | logD [3] | EC10 [4] | Papp A→B [5] | EC20 [6] | IC50 [7] | clearance [8] | Vd [9] | IC50 [10] | half-life [11] | bioavailability [12] | microsomal CLint [14] | Papp [15] | INH [13]
OCc1ccc(-c2nn(Cc3ccccc3)c3ccccc23)o1 | 69% | 212 µL/min/mg | 3.7 | 3360 nM | 6 ×10⁻⁶ cm/s | – | – | – | – | – | – | – | – | – | –
Fc1ccccc1Cc1nc(-c2nc(C(F)F)n[nH]2)n2ccccc12 | 49% | 62 µL/min/mg | 3.8 | 507 nM | 0.2 ×10⁻⁶ cm/s | – | – | – | – | – | – | – | – | – | –
Nc1nc(-c2nn(Cc3ccccc3F)c3ncccc23)nc(N)c1N1CCOCC1 | – | – | 3.1 | 44 nM | – | 11 nM | 11 nM | – | – | – | – | – | – | – | –
Fc1ccccc1Cn1nc(-c2nc(C(F)(F)F)n[nH]2)c2cccnc21 | 20% | < 11 µL/min/mg | 3.2 | 60 nM | 20 ×10⁻⁶ cm/s | 22 nM | – | 8 mL/min/kg | 3.1 L/kg | 33 nM | 4.7 h | 66% | – | – | –
Fc1ccccc1Cc1nc(-c2nc(Cc3ccccc3)n[nH]2)n2ccccc12 | 29% | – | – | 840 nM | 0.5 ×10⁻⁶ cm/s | 554 nM | – | – | – | – | – | – | – | – | –
Cc1n[nH]c(-c2nc(Cc3ccccc3F)c3ccccn23)n1 | 23% | 124 µL/min/mg | 3.3 | 393 nM | 1 ×10⁻⁶ cm/s | – | – | – | – | – | – | – | – | – | –
Fc1ccccc1Cc1nc(-c2ncn[nH]2)n2ccccc12 | 39% | 175 µL/min/mg | 3.3 | 2800 nM | 8 ×10⁻⁶ cm/s | – | – | – | – | – | – | – | – | – | –
NC(=O)c1n[nH]c(-c2nc(Cc3ccccc3F)c3ccccn23)n1 | 16% | < 8 µL/min/mg | 2.8 | 2810 nM | 13 ×10⁻⁶ cm/s | – | – | – | – | – | – | – | – | – | –
Fc1ccccc1Cc1nc(-c2nc(C(F)(F)F)n[nH]2)c2cccnn12 | – | – | – | 224 nM | – | – | – | – | – | – | – | – | – | – | –
CS(=O)(=O)c1n[nH]c(-c2nc(Cc3ccccc3F)c3ccccn23)n1 | 3% | 14 µL/min/mg | 1.2 | 1340 nM | – | – | – | – | – | – | – | – | – | – | –

Second part, led by results:

inhibition at 3 µM [1] | microsomal CLint [2] | logD [3] | EC10 [4] | Papp A→B [5] | EC20 [6] | IC50 [7] | clearance [8] | Vd [9] | IC50 [10] | half-life [11] | bioavailability [12] | microsomal CLint [14] | Papp [15] | SMILES | INH [13]
5% | < 8 µL/min/mg | 2.1 | 366 nM | 27 ×10⁻⁶ cm/s | 245 nM | – | – | – | – | – | – | – | – | Cc1ncc(Cc2nc(-c3nc(C(F)(F)F)n[nH]3)n3ccccc23)cn1 | –
17% | 17 µL/min/mg | 2.5 | 724 nM | 28 ×10⁻⁶ cm/s | 221 nM | – | – | – | – | – | – | – | – | Fc1ccccc1Cc1nc(-c2nc(C(F)(F)F)n[nH]2)n2cccnc12 | –
31% | 92 µL/min/mg | 4.2 | 1170 nM | 3 ×10⁻⁶ cm/s | – | – | – | – | – | – | – | – | – | Fc1ccccc1Cc1nc(-c2nc(C(F)(F)C(F)(F)F)n[nH]2)n2ccccc12 | –
57% | 72 µL/min/mg | 3.8 | 470 nM | 6 ×10⁻⁶ cm/s | 281 nM | 40 nM | – | – | – | – | – | – | – | Fc1ccccc1Cc1nc(-c2nc(C(F)(F)F)n[nH]2)n2ccccc12 | –
15% | < 8 µL/min/mg | 2 | – | 23 ×10⁻⁶ cm/s | 73 nM | – | – | – | – | – | – | – | – | Cc1ncc(Cc2nc(-c3nc(C(F)(F)F)n[nH]3)n3cccc(F)c23)cn1 | –
66% | 20 µL/min/mg | 3.9 | 658 nM | 17 ×10⁻⁶ cm/s | 1070 nM | – | – | – | – | – | – | – | – | Fc1ccccc1Cc1nc(-c2nc(C(F)(F)F)n[nH]2)c2ccccn12 | –
82% | < 7 µL/min/mg | 1.8 | 210 nM | 19 ×10⁻⁶ cm/s | 80 nM | 60 nM | 9.9 mL/min/kg | 3.7 L/kg | – | 4.1 h | 61% | < 16 µL/min/mg | – | FC(F)(F)c1n[nH]c(-c2nc(Cc3cncnc3)c3ccccn23)n1 | > 10 µM
< 5% | < 7 µL/min/mg | – | – | – | 58 nM | – | – | – | – | – | – | – | 27 ×10⁻⁶ cm/s | Cc1ncc(Cn2nc(-c3nc(C(F)(F)F)n[nH]3)c3cccnc32)cn1 | –
